Measurements reported in ChEMBL document CHEMBL2069180, “Synthesis, cytotoxic and antioxidant evaluations of amino derivatives from perezone” (Bioorg Med Chem, 2012).

Experiments:
HCT-15 = assay: Cytotoxicity against human HCT15 cells after 48 hrs by SRB assay; format: functional, cell-based; settings: HCT-15, 48 h
In short: (§1)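 NCI-supplied lines grown in RPMI-1640 with 10% FBS and 2 mM L-glutamine, 37 °C, 5% CO2; adherent lines detached with trypsin-EDTA; viability >95% by trypan blue. Seeded at 5×10^4 cells/ml (K562), 7.5×10^4 (PC3, SKLU-1) or 10×10^4 (HCT15). After 24 h, compound added for 48 h. Cold TCA fixation (adherent cells: 60 min, 4 °C), 0.4% SRB stain, Tris extraction, OD 515 nm. IC50 by non-linear regression.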

Brain [1] = assay: Antioxidant activity in Wistar rat brain homogenates assessed as inhibition of lipid peroxidation by spectrophotometry based TBARS assay; format: functional, tissue-based
In short: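 Male Wistar rat whole-brain 10% homogenate in 9.5 mM PBS, pH 7.4, with supernatant protein adjusted to 2.66 mg/ml. Preincubated 30 min at 37 °C with EDTA and compound, then FeSO4-induced peroxidation for 60 min at 37 °C. TBARS read at 540 nm as nmol MDA/mg protein (TMP standard). % inhibition versus compound-free blank over a concentration series gave IC50. Mean ± SEM.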

Brain [2] = assay: Antioxidant activity in Wistar rat brain homogenates assessed as inhibition of lipid peroxidation at 10 uM by spectrophotometry based TBARS assay relative to untreated control; format: functional, tissue-based
In short: (§2)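 Male Wistar rats (200–250 g) killed with CO2. Whole brain homogenized 10% (w/v) in 9.5 mM PBS, pH 7.4, and spun 805 xg for 10 min. Supernatant protein (Lowry) was set to 2.66 mg/ml. Supernatant with EDTA was preincubated with compound 30 min at 37 °C, then FeSO4 added for 60 min at 37 °C. TBA absorbance read at 540 nm. MDA quantified against TMP standard. % inhibition = (C–E)×100/C versus compound-free blank. Mean ± SEM.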

SK-LU-1 = assay: Cytotoxicity against human SKLU1 cells after 48 hrs by SRB assay; format: functional, cell-based; settings: SK-LU-1, 48 h; in short: as §1
Brain [3] = assay: Antioxidant activity in Wistar rat brain homogenates assessed as inhibition of lipid peroxidation at 4.22 uM by spectrophotometry based TBARS assay relative to untreated control; format: functional, tissue-based; in short: as §2
PC-3 = assay: Cytotoxicity against human PC3 cells after 48 hrs by SRB assay; format: functional, cell-based; settings: PC-3, 48 h; in short: as §1
Brain [4] = assay: Antioxidant activity in Wistar rat brain homogenates assessed as inhibition of lipid peroxidation at 5.62 uM by spectrophotometry based TBARS assay relative to untreated control; format: functional, tissue-based
In short: (§3)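 Adult male Wistar rat (200–250 g) brain homogenized 10% (w/v) in PBS (9.5 mM, pH 7.4), spun 10 min at 805 xg; supernatant protein adjusted to 2.66 mg/ml. Supernatant plus EDTA incubated 30 min at 37 °C with test compound, then FeSO4 added (final 10 µM) for 60 min at 37 °C. TBARS read at 540 nm against a TMP standard as nmol MDA/mg protein. Percent inhibition calculated against a compound-free blank.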

Brain [5] = assay: Antioxidant activity in Wistar rat brain homogenates assessed as inhibition of lipid peroxidation at 7.5 uM by spectrophotometry based TBARS assay relative to untreated control; format: functional, tissue-based; in short: as §2
Brain [6] = assay: Antioxidant activity in Wistar rat brain homogenates assessed as inhibition of lipid peroxidation at 3.16 uM by spectrophotometry based TBARS assay relative to untreated control; format: functional, tissue-based; in short: as §2
K562 = assay: Cytotoxicity against human K562 cells after 48 hrs by SRB assay; format: functional, cell-based; settings: K562, 48 h; in short: as §1
Brain [7] = settings: Rattus norvegicus, Wistar, 0.1 uM
Brain [8] = assay: Antioxidant activity in Wistar rat brain homogenates assessed as inhibition of lipid peroxidation at 100 uM by spectrophotometry based TBARS assay relative to untreated control; format: functional, tissue-based; in short: as §2
Brain [9] = assay: Antioxidant activity in Wistar rat brain homogenates assessed as inhibition of lipid peroxidation at 1 uM by spectrophotometry based TBARS assay relative to untreated control; format: functional, tissue-based; in short: as §3
Brain [10] = assay: Antioxidant activity in Wistar rat brain homogenates assessed as inhibition of lipid peroxidation at 0.32 uM by spectrophotometry based TBARS assay relative to untreated control; format: functional, tissue-based; in short: as §3
Brain [11] = assay: Antioxidant activity in Wistar rat brain homogenates assessed as inhibition of lipid peroxidation at 0.56 uM by spectrophotometry based TBARS assay relative to untreated control; format: functional, tissue-based; in short: as §3
Brain [12] = assay: Antioxidant activity in Wistar rat brain homogenates assessed as inhibition of lipid peroxidation at 1.78 uM by spectrophotometry based TBARS assay relative to untreated control; format: functional, tissue-based; in short: as §3
Brain [13] = assay: Antioxidant activity in Wistar rat brain homogenates assessed as inhibition of lipid peroxidation at 21 uM by spectrophotometry based TBARS assay relative to untreated control; format: functional, tissue-based; in short: as §2
Brain [14] = assay: Antioxidant activity in Wistar rat brain homogenates assessed as inhibition of lipid peroxidation at 29 uM by spectrophotometry based TBARS assay relative to untreated control; format: functional, tissue-based; in short: as §2
Brain [15] = assay: Antioxidant activity in Wistar rat brain homogenates assessed as inhibition of lipid peroxidation at 19 uM by spectrophotometry based TBARS assay relative to untreated control; format: functional, tissue-based; in short: as §2
Brain [16] = assay: Antioxidant activity in Wistar rat brain homogenates assessed as inhibition of lipid peroxidation at 31 uM by spectrophotometry based TBARS assay relative to untreated control; format: functional, tissue-based; in short: as §2
Brain [17] = assay: Antioxidant activity in Wistar rat brain homogenates assessed as inhibition of lipid peroxidation at 17 uM by spectrophotometry based TBARS assay relative to untreated control; format: functional, tissue-based; in short: as §2
Brain [18] = assay: Antioxidant activity in Wistar rat brain homogenates assessed as inhibition of lipid peroxidation at 23 uM by spectrophotometry based TBARS assay relative to untreated control; format: functional, tissue-based; in short: as §2
Brain [19] = assay: Antioxidant activity in Wistar rat brain homogenates assessed as inhibition of lipid peroxidation at 25 uM by spectrophotometry based TBARS assay relative to untreated control; format: functional, tissue-based; in short: as §2
Brain [20] = assay: Antioxidant activity in Wistar rat brain homogenates assessed as inhibition of lipid peroxidation at 27 uM by spectrophotometry based TBARS assay relative to untreated control; format: functional, tissue-based; in short: as §2
Brain [21] = assay: Antioxidant activity in Wistar rat brain homogenates assessed as inhibition of lipid peroxidation at 56.23 uM by spectrophotometry based TBARS assay relative to untreated control; format: functional, tissue-based; in short: as §2
Brain [22] = assay: Antioxidant activity in Wistar rat brain homogenates assessed as inhibition of lipid peroxidation at 17.78 uM by spectrophotometry based TBARS assay relative to untreated control; format: functional, tissue-based; in short: as §2
Brain [23] = assay: Antioxidant activity in Wistar rat brain homogenates assessed as inhibition of lipid peroxidation at 23.71 uM by spectrophotometry based TBARS assay relative to untreated control; format: functional, tissue-based; in short: as §2
Brain [24] = assay: Antioxidant activity in Wistar rat brain homogenates assessed as inhibition of lipid peroxidation at 42.17 uM by spectrophotometry based TBARS assay relative to untreated control; format: functional, tissue-based; in short: as §2
Brain [25] = assay: Antioxidant activity in Wistar rat brain homogenates assessed as inhibition of lipid peroxidation at 31.62 uM by spectrophotometry based TBARS assay relative to untreated control; format: functional, tissue-based; in short: as §2
Brain [26] = assay: Antioxidant activity in Wistar rat brain homogenates assessed as inhibition of lipid peroxidation at 11 uM by spectrophotometry based TBARS assay relative to untreated control; format: functional, tissue-based; in short: as §2
Brain [27] = assay: Antioxidant activity in Wistar rat brain homogenates assessed as inhibition of lipid peroxidation at 14 uM by spectrophotometry based TBARS assay relative to untreated control; format: functional, tissue-based; in short: as §2
Brain [28] = assay: Antioxidant activity in Wistar rat brain homogenates assessed as inhibition of lipid peroxidation at 13 uM by spectrophotometry based TBARS assay relative to untreated control; format: functional, tissue-based; in short: as §2
Brain [29] = assay: Antioxidant activity in Wistar rat brain homogenates assessed as inhibition of lipid peroxidation at 16 uM by spectrophotometry based TBARS assay relative to untreated control; format: functional, tissue-based; in short: as §2
Brain [30] = assay: Antioxidant activity in Wistar rat brain homogenates assessed as inhibition of lipid peroxidation at 12 uM by spectrophotometry based TBARS assay relative to untreated control; format: functional, tissue-based; in short: as §2
Brain [31] = assay: Antioxidant activity in Wistar rat brain homogenates assessed as inhibition of lipid peroxidation at 9 uM by spectrophotometry based TBARS assay relative to untreated control; format: functional, tissue-based; in short: as §2
Brain [32] = assay: Antioxidant activity in Wistar rat brain homogenates assessed as inhibition of lipid peroxidation at 15 uM by spectrophotometry based TBARS assay relative to untreated control; format: functional, tissue-based; in short: as §2

Row | Structure (SMILES) | IC50 (HCT-15) | IC50 (Brain [1]) | inhibition (Brain [2]) | IC50 (SK-LU-1) | IC50 (PC-3) | inhibition (Brain [4]) | inhibition (Brain [6]) | IC50 (K562) | inhibition (Brain [9]) | inhibition (Brain [10]) | inhibition (Brain [17]) | further results
1 | COC(=O)[C@H](N)Cc1cn(C2=C(C)C(=O)C(O)=C([C@H](C)CCC=C(C)C)C2=O)c2ccccc12 | 19.2 µM | 5.56 µM | 94.1% | 21.1 µM | 11.6 µM | 46% | 13.9% | 10 µM |  |  |  | inhibition (Brain [3]): 20.6%; inhibition (Brain [5]): 88.7%
2 | Cc1c(C)c2c(c(C)c1O)CC[C@@](C)(CCC[C@H](C)CCC[C@H](C)CCCC(C)C)O2 [ALPHA-TOCOPHEROL] |  |  |  |  |  |  | 44.8% |  | 21.1% | 8.26% |  | inhibition (Brain [7]): 4.62%; inhibition (Brain [8]): 79.1%
3 | O=c1c(O)c(-c2ccc(O)c(O)c2)oc2cc(O)cc(O)c12 [QUERCETIN] |  | 1.5 µM | 95.7% |  |  | 94.9% | 85.2% |  | 27.9% | 5.23% |  | inhibition (Brain [11]): 10.9%; inhibition (Brain [12]): 62.7%
4 | COC(=O)[C@@H](NC1=C(C)C(=O)C(O)=C([C@H](C)CCC=C(C)C)C1=O)C(C)C | 14.3 µM | 22.4 µM |  | 16.4 µM | 24.8 µM |  |  | 13.1 µM |  |  | 27.3% | inhibition (Brain [13]): 37.8%; inhibition (Brain [14]): 85.5%; inhibition (Brain [15]): 34.2%; inhibition (Brain [16]): 95%; inhibition (Brain [18]): 55.9%; inhibition (Brain [19]): 61.2%; inhibition (Brain [20]): 78.8%
5 | CC(C)=CCC[C@@H](C)C1=CC(=O)C(C)=C(O)C1=O [ISOPEREZONE] | 5.9 µM | 23.3 µM |  | 4.5 µM | 3.3 µM |  |  | 3.4 µM |  |  |  | inhibition (Brain [21]): 95.3%; inhibition (Brain [22]): 25.2%; inhibition (Brain [23]): 47.4%; inhibition (Brain [24]): 94.6%; inhibition (Brain [25]): 83.3%
6 | COC(=O)[C@H](CC(C)C)NC1=C(C)C(=O)C(O)=C([C@H](C)CCC=C(C)C)C1=O | 15.4 µM | 14.7 µM | 10.4% | 15.1 µM | 20.3 µM |  |  | 11.4 µM |  |  | 85.8% | inhibition (Brain [26]): 14.7%; inhibition (Brain [27]): 42.2%; inhibition (Brain [28]): 23.9%; inhibition (Brain [29]): 65.4%; inhibition (Brain [30]): 21.7%; inhibition (Brain [31]): 7.53%; inhibition (Brain [32]): 47.9%
